# Calls of active or inactive are those of the source. No cut-off for these calls is given here.
# Key:
# [1] = Stability of the compound in pH 7.4 PBS buffer at 37 degC after 1 hr; assay type: physicochemical; conditions: pH 7.4, 1 h
# In short: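 Compound incubated 1 h in pH 7.4 PBS at 37 °C, then checked for decomposition.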
# [2] = molecular target: T1, Carnitine O-palmitoyltransferase 1, muscle isoform (Rattus norvegicus, UniProt Q63704); experiment: Inhibition of Wistar rat heart mitochondrial CPT-1 assessed as reduction in conversion of palmitoyl CoA and L-carnitine into palmitoylcarnitine preincubated for 3 mins followed by L-carnitine and palmitoyl CoA addition measured for 3.5 mins by spectrophotometric analysis
# T1 sequence (Q63704 whole entry): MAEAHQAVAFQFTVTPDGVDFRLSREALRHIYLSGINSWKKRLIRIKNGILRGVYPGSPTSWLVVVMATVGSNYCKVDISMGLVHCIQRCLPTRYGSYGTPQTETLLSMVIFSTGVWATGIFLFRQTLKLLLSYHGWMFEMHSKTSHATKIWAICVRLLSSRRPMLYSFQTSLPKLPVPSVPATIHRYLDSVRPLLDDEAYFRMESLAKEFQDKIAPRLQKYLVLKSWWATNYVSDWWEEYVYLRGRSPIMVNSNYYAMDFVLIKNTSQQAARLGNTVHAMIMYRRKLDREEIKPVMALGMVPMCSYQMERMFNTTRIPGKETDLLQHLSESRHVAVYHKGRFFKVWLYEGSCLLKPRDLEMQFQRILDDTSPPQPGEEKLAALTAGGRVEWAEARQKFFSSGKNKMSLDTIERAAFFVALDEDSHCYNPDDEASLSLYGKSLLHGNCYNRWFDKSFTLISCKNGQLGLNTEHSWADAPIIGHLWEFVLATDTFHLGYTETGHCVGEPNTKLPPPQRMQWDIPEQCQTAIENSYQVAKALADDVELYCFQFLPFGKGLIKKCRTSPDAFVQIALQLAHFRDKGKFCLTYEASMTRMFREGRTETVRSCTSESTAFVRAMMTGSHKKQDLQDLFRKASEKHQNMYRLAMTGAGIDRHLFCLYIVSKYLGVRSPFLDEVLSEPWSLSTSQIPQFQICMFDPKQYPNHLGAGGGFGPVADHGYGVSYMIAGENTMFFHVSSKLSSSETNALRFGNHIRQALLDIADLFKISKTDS
# [3] = Half life in human liver microsomes at 3 uM up to 45 mins in presence of NADPH by LC-MS/MS analysis; assay type: ADME, microsome
# [4] = Half life in Sprague-Dawley rat liver microsomes at 3 uM up to 45 mins in presence of NADPH by LC-MS/MS analysis; assay type: ADME, microsome
# [5] = Plasma concentration in BALB/c mouse at 10 mg/kg, po administered via gavage every 24 hrs for 7 days measured 4 hrs post last dose by LC-MS/MS analysis; assay type: ADME, organism-based
# In short: (§1)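 Male BALB/c mice, daily oral gavage at 10 mg/kg. Plasma and myocardium sampled 1, 4, 8 and 24 h after dosing, n = 3 per timepoint. […] Myocardium:plasma ratios taken from drug concentration or from AUC. Student's t-test used.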
# [6] = Ratio of drug level in myocardium to plasma in Sprague-Dawley rat at 10 mg/kg, po administered via gavage every 24 hrs measured at 8 hrs post dose by LC-MS/MS analysis; assay type: ADME, organism-based; conditions: myocardium and plasma
# In short: (§2)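 Male Sprague-Dawley rats, daily oral dosing at 10 mg/kg. Plasma sampled at 1, 2, 4, 8 and 24 h after dosing, n = 3 per timepoint. Myocardium measured at 1 and 8 h. Myocardium:plasma ratio taken from drug concentration.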
# [7] = AUC (0 to 24 hrs) in BALB/c mouse myocardium at 10 mg/kg, po administered via gavage every 24 hrs for 7 days measured post last dose by LC-MS/MS analysis; assay type: ADME, organism-based; parameters: time < 24 hr, dose 10 mg/kg, route oral; in short: as §1
# CYP2D6 = CYP2D6 (Homo sapiens, UniProt P10635); experiment: Drug metabolism assessed as human CYP2D6-mediated compound degradation by measuring half life at 5 uM up to 45 mins in presence of NADPH by LC-MS/MS analysis; assay type: ADME
# Chain of CYP2D6 (P10635 whole entry): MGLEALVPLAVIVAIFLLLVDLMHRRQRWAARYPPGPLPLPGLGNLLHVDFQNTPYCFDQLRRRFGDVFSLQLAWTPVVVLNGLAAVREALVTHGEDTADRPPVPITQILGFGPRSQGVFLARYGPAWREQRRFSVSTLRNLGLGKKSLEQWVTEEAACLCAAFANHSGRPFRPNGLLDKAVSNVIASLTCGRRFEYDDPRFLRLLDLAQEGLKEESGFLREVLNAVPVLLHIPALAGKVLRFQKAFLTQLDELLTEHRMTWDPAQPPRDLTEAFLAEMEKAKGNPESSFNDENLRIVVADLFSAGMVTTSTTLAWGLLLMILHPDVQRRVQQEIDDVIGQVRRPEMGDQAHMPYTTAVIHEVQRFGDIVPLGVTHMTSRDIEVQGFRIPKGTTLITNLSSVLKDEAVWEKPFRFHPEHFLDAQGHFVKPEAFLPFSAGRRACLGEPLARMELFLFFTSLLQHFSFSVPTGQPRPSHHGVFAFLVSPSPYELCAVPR
# [8] = Drug uptake in BALB/c mouse myocardium at 10 mg/kg, po administered via gavage every 24 hrs for 7 days measured 4 hrs post last dose by LC-MS/MS analysis; assay type: ADME, organism-based; conditions: read-out: Drug uptake; in short: as §1
# [9] = Ratio of drug level in myocardium to plasma in Sprague-Dawley rat at 10 mg/kg, po administered via gavage every 24 hrs measured at 1 hr post dose by LC-MS/MS analysis; assay type: ADME, organism-based; conditions: myocardium and plasma; in short: as §2
# Heart [10] = experiment: Cardioprotective activity in Langendorff perfused C57BL/6 mouse heart assessed as increase in cardiac contractility at 2 uM perfused for 30 mins in presence of high fat relative to control; assay type: functional
# In short: (§3)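 Isolated C57BL/6 hearts (25-30 g) retrogradely perfused at constant 80 mmHg, 37 °C, 95% O2/5% CO2, with modified Krebs containing 1.2 mM sodium palmitate conjugated to 3% BSA. After 10 min stabilisation, 30 min perfusion with control buffer or compound at 2 or 10 µM. LVdP/dt max and min derived from LV pressure over 40 min; mean ± SEM, n = 12-19, 1-way ANOVA with Bonferroni.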
# [11] = Plasma concentration in Sprague-Dawley rat at 10 mg/kg, po administered via gavage every 24 hrs measured at 8 hrs post last dose by LC-MS/MS analysis; assay type: ADME, organism-based; in short: as §2
# [12] = Plasma concentration in Sprague-Dawley rat at 10 mg/kg, po administered via gavage every 24 hrs measured at 1 hr post dose by LC-MS/MS analysis; assay type: ADME, organism-based; in short: as §2
# [13] = Ratio of drug level in myocardium to plasma in BALB/c mouse at 10 mg/kg, po administered via gavage every 24 hrs for 7 days measured 4 hrs post last dose by LC-MS/MS analysis; assay type: ADME, organism-based; conditions: myocardium and plasma; in short: as §1
# [14] = Drug uptake in BALB/c mouse myocardium at 10 mg/kg, po administered via gavage every 24 hrs for 7 days measured 8 hrs post last dose by LC-MS/MS analysis; assay type: ADME, organism-based; conditions: read-out: Drug uptake; in short: as §1
# [15] = Ratio of drug level in myocardium to plasma in BALB/c mouse at 10 mg/kg, po administered via gavage every 24 hrs for 7 days measured 1 hr post last dose by LC-MS/MS analysis; assay type: ADME, organism-based; conditions: myocardium and plasma; in short: as §1
# [16] = Ratio of AUC (0 to 24 hrs) in myocardium to plasma in BALB/c mouse at 10 mg/kg, po administered via gavage every 24 hrs for 7 days measured post last dose by LC-MS/MS analysis; assay type: ADME, organism-based; conditions: myocardium and plasma, read-out: Ratio AUC; in short: as §1
# [17] = Drug uptake in Sprague-Dawley rat myocardium at 10 mg/kg, po administered via gavage every 24 hrs measured at 1 hr post last dose by LC-MS/MS analysis; assay type: ADME, organism-based; conditions: read-out: Drug uptake; in short: as §2
# [18] = Plasma concentration in Sprague-Dawley rat at 10 mg/kg, po administered via gavage every 24 hrs measured at 2 hrs post last dose by LC-MS/MS analysis; assay type: ADME, organism-based; in short: as §2
# [19] = AUC (0 to 24 hrs) in BALB/c mouse plasma at 10 mg/kg, po administered via gavage every 24 hrs for 7 days measured post last dose by LC-MS/MS analysis; assay type: ADME, organism-based; parameters: dose 10 mg/kg, time < 24 hr, route oral; in short: as §1
# [20] = Drug uptake in Sprague-Dawley rat myocardium at 10 mg/kg, po administered via gavage every 24 hrs measured at 8 hrs post last dose by LC-MS/MS analysis; assay type: ADME, organism-based; conditions: read-out: Drug uptake; in short: as §2
# [21] = Drug uptake in BALB/c mouse myocardium at 10 mg/kg, po administered via gavage every 24 hrs for 7 days measured 1 hr post last dose by LC-MS/MS analysis; assay type: ADME, organism-based; conditions: read-out: Drug uptake; in short: as §1
# [22] = Ratio of drug level in myocardium to plasma in BALB/c mouse at 10 mg/kg, po administered via gavage every 24 hrs for 7 days measured 8 hrs post last dose by LC-MS/MS analysis; assay type: ADME, organism-based; conditions: myocardium and plasma; in short: as §1
# Heart [23] = experiment: Cardioprotective activity in Langendorff perfused C57BL/6 mouse heart assessed as increase in cardiac relaxation at 2 uM perfused for 30 mins in presence of high fat relative to control; assay type: functional; in short: as §3
# [24] = Plasma concentration in BALB/c mouse at 10 mg/kg, po administered via gavage every 24 hrs for 7 days measured at 1 hr post last dose by LC-MS/MS analysis; assay type: ADME, organism-based; in short: as §1
# [25] = Plasma concentration in BALB/c mouse at 10 mg/kg, po administered via gavage every 24 hrs for 7 days measured 8 hrs post last dose by LC-MS/MS analysis; assay type: ADME, organism-based; in short: as §1
# [26] = Plasma concentration in Sprague-Dawley rat at 10 mg/kg, po administered via gavage every 24 hrs measured at 4 hrs post last dose by LC-MS/MS analysis; assay type: ADME, organism-based; in short: as §2
# Heart [27] = experiment: Cardioprotective activity against Langendorff perfused C57BL/6 mouse heart assessed as lusitropic effect at 2 uM measured for 40 mins reperfusion period in presence of high fat; assay type: functional, tissue-based; in short: as §3
compound,measurement,setting,value
C1CCC(CC(C2CCCC2)C2CCCC2)NC1 (centres undefined),Stability,[1],Stable
same,IC50,[2],19 µM
same,half-life at 3 µM,[3],0.833 h
same,half-life at 3 µM,[4],14 min
C1CCC(C(CC2CCCCN2)C2CCCCC2)CC1 (racemic) [PERHEXILINE],concentration at 4 h,[5],28.3 ng/mL
same,Kp at 8 h,[6],11.5
same,AUC at 24 h,[7],2110 ng·h/mL
same,half-life at 5 µM,CYP2D6,14 min
same,concentration at 4 h,[8],126 ng/mL
same,Kp at 1 h,[9],19
same,fold change (FC),Heart [10],2.1
same,IC50,[2],11 µM
same,concentration at 8 h,[11],31.4 ng/mL
same,concentration at 1 h,[12],99.9 ng/mL
same,Kp at 4 h,[13],4.9
same,concentration at 8 h,[14],29.2 ng/mL
same,half-life at 3 µM,[3],1.67 h
same,Kp at 1 h,[15],5.7
same,Kp,[16],2.4
same,concentration at 1 h,[17],1900 ng/mL
same,concentration at 2 h,[18],113 ng/mL
same,AUC at 24 h,[19],876 ng·h/mL
same,concentration at 8 h,[20],361 ng/mL
same,concentration at 1 h,[21],664 ng/mL
same,Kp at 8 h,[22],4.8
same,fold change (FC),Heart [23],3.2
same,concentration at 1 h,[24],116 ng/mL
same,concentration at 8 h,[25],6 ng/mL
same,half-life at 3 µM,[4],21 min
same,concentration at 4 h,[26],97.4 ng/mL
C1CCC(C(CC2CCCCN2)C2CCOCC2)CC1 (centres undefined),half-life at 5 µM,CYP2D6,7 min
same,Stability,[1],Stable
same,IC50,[2],715 µM
same,half-life at 3 µM,[3],1.4 h
same,half-life at 3 µM,[4],31 min
C1CCC(C(CC2CCCCN2)C2CCC2)CC1 (centres undefined),Stability,[1],Stable
same,half-life at 3 µM,[3],> 3.33 h
same,half-life at 3 µM,[4],10 min
C1CCC(C(CC2CCCCN2)C2CCCCC2)CC1.O=C(O)/C=C\C(=O)O (centres undefined) [PERHEXILINE MALEATE],IC50,[2],32 µM
same,half-life at 3 µM,[3],1.63 h
same,half-life at 3 µM,[4],10 min
C1CCC(CC(C2CCCC2)C2CCC2)NC1 (centres undefined),Stability,[1],Stable
same,half-life at 3 µM,[3],0.85 h
same,half-life at 3 µM,[4],7 min
FC1(F)CCCC(C(CC2CCCCN2)C2CCCCC2)C1 (centres undefined),Stability,[1],Stable
same,IC50,[2],215 µM
same,half-life at 3 µM,[3],> 2.5 h
same,half-life at 3 µM,[4],35 min
CC1(C)CCC(C(CC2CCCCN2)C2CCCCC2)CC1 (centres undefined),Stability,[1],Stable
same,half-life at 3 µM,[3],1.28 h
same,half-life at 3 µM,[4],20 min
FC1(F)CCC(C(CC2CCCCN2)C2CCC(F)(F)CC2)CC1 (centres undefined),half-life at 5 µM,CYP2D6,> 150 min
same,Stability,[1],Stable
same,IC50,[2],88 µM
same,half-life at 3 µM,[3],> 66.7 h
same,half-life at 3 µM,[4],> 1500 min
CC(C)(COP(=O)(O)OP(=O)(O)OC[C@H]1O[C@@H](n2cnc3c(N)ncnc32)[C@H](O)[C@@H]1OP(=O)(O)O)[C@@H](O)C(=O)NCCC(=O)NCCSC(=O)CC(=O)O [MALONYL-COENZYME A],IC50,[2],1.2 µM
C1CCC(C(CC2CCCCN2)C2CC2)CC1 (centres undefined),Stability,[1],Stable
same,half-life at 3 µM,[3],2.07 h
same,half-life at 3 µM,[4],3 min
C1CCC(CC(C2CCCC2)C2CC2)NC1 (centres undefined),Stability,[1],Stable
same,half-life at 3 µM,[3],0.45 h
same,half-life at 3 µM,[4],3 min
OC1CCC(C(CC2CCCCN2)C2CCCCC2)CC1 (centres undefined),IC50,[2],475 µM
Fc1ccc(C(CC2CCCCN2)C2CCCCC2)cc1 (centres undefined),Stability,[1],Stable
same,half-life at 3 µM,[3],1.32 h
same,half-life at 3 µM,[4],7 min
c1ccc(C(CC2CCCCN2)C2CCCCC2)cc1 (centres undefined),Stability,[1],Stable
same,half-life at 3 µM,[3],0.933 h
same,half-life at 3 µM,[4],4 min
FC1CCC(C(CC2CCCCN2)C2CCCCC2)CC1 (centres undefined),half-life at 5 µM,CYP2D6,16 min
same,Stability,[1],Unstable
same,half-life at 3 µM,[3],1.08 h
same,half-life at 3 µM,[4],11 min
FC1CCC(C(CC2CCCCN2)C2CCC(F)CC2)CC1 (centres undefined),Stability,[1],Unstable
C1CCC(C(C[C@@H]2CCCCN2)C2CCCCC2)CC1,IC50,[2],14 µM
same,half-life at 3 µM,[3],1.08 h
same,half-life at 3 µM,[4],11 min
C1CCC(C(CC2CCCCN2)C2CCCC2)CC1 (centres undefined),half-life at 5 µM,CYP2D6,16 min
same,Stability,[1],Stable
same,IC50,[2],11 µM
same,half-life at 3 µM,[3],> 2.5 h
same,half-life at 3 µM,[4],19 min
C1CCC(C(CC2CCCCN2)C2CCCCC2)CC1 (racemic),Activity,Heart [27],Active
